Laboratory results as given in ChEMBL document CHEMBL4270618, “Synthesis and biological evaluation of a library of hybrid derivatives as inhibitors of influenza virus PA-PB1 interaction” (Eur J Med Chem, 2018).

How the values were obtained:
[1] = Cytotoxicity against MDCK cells assessed as decrease in cell viability after 48 hrs by MTT assay; format: cell-based, Canis lupus familiaris; settings: dog
Outline: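 MDCK at 5×10^3 cells/well with 2-fold serial dilutions from 250 µM, or DMSO, for 48 h. MTT (5 mg/mL stock in PBS) added for 4 h at 37 °C, then solubilising solution for 3 h at 37 °C. Absorbance read at 620 nm against DMSO = 100%. CC50 as mean ± SD, ≥3 experiments in duplicate.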

[2] = Cytotoxicity against HEK293T cells assessed as decrease in cell viability after 24 hrs by MTT assay; format: cell-based, HEK-293T; settings: human
Outline: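 HEK 293T at 2×10^4 cells/well with 2-fold serial dilutions from 250 µM, or DMSO, for 24 h. MTT (5 mg/mL stock in PBS) added for 4 h at 37 °C, then solubilised for 3 h at 37 °C. Absorbance read at 620 nm, DMSO wells = 100% viability. CC50 as mean ± SD, ≥3 independent experiments in duplicate.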

[3] = target: PA/PB1 (Influenza A virus (A/Puerto Rico/8/1934(H1N1)), UniProt P03431+P03433); assay: Inhibition of Influenza A virus A/PR/8/34 (H1N1) PA-PB1 interaction expressed in HEK293T cells assessed as decrease in RNA polymerase activity incubated for 24 hrs by minireplicon based luciferase reporter gene assay; format: cell-based
Outline: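 HEK 293T (2×10^5/well) transfected 24 h after seeding, by calcium phosphate, with PR8 PB1, PB2, PA and NP plasmids (100 ng each), a PolI firefly-luciferase minireplicon (50 ng) and SV40-Renilla (50 ng) for normalisation. Compound or DMSO present during transfection; medium renewed at 4 h with compound. Dual luciferase read at 24 h. EC50 as mean ± SD, ≥3 experiments in duplicate.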

[4] = target: PA/PB1 (Influenza A virus (A/Puerto Rico/8/1934(H1N1)), UniProt P03431+P03433); assay: Inhibition of Influenza A virus A/PR/8/34 (H1N1) 6His-tagged PA (239 to 716 residues)/GST-tagged PB1 (1 to 25 residues) interaction expressed in Escherichia coli incubated overnight by ELISA
Outline: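 Wells coated with 400 ng E. coli-expressed 6His-PA(239–716) for 3 h at 37 °C, then blocked with 2% BSA/PBS for 1 h. 200 ng GST-PB1(1–25), or GST control, in serum-free DMEM added with compound or DMSO, overnight at room temperature. Bound protein detected with HRP-anti-GST and TMB, OD450. DMSO = 100% interaction. IC50 as mean ± SD, ≥3 experiments in duplicate.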

Influenza A virus = assay: Antiviral activity against Influenza A virus A/PR/8/34 (H1N1) infected in MDCK cells measured after 2 days by plaque reduction assay; format: functional, organism-based; settings: A/Puerto Rico/8/1934(H1N1), 48 h
Outline: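 MDCK monolayers infected with PR8 (H1N1, Cambridge lineage) at 40 PFU/well for 1 h at 37 °C with compound at various concentrations, in DMEM with 1 µg/mL TPCK-trypsin and 0.14% BSA. Overlay of the same medium with 1.2% Avicel plus compound. After 2 days, fixed with 4% formaldehyde, stained with 0.1% toluidine blue, plaques counted. DMSO mean = 100%. EC50 reported as mean ± SD, ≥3 independent experiments in duplicate.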

`Cc1cccc(NC(=O)CSc2nc(-c3ccccc3)cc(-c3ccccc3)c2C#N)c1` gave a CC50 at 48 h [1] of over 250 µM, a CC50 at 24 h [2] of over 250 µM and an EC50 [3] of 86.6 µM.

For `COC(=O)[C@H](CC(C)C)NC(=O)CSc1nc(-c2ccccc2)cc(-c2ccc(C)cc2)c1C#N`, the IC50 [4] was 149 µM, the EC50 (Influenza A virus) was 97 µM and the CC50 at 48 h [1] was 215 µM.

With `COC(=O)[C@H](Cc1ccc(O)cc1)NC(=O)CSc1nc(-c2ccccc2)cc(-c2ccc(C)cc2)c1C#N` the IC50 [4] was 18 µM, the EC50 (Influenza A virus) was over 100 µM and the CC50 at 48 h [1] was over 250 µM.

Compound `CC[C@H](C)[C@H](NC(=O)CSc1nc(-c2ccccc2)cc(-c2ccc(C)cc2)c1C#N)C(=O)OC` has an IC50 [4] of 36 µM, an EC50 (Influenza A virus) of 39 µM and a CC50 at 48 h [1] of over 250 µM. The CC50 at 24 h [2] was 229 µM and the EC50 [3] was 53 µM.

Compound `COC(=O)C[C@H](NC(=O)[C@@H](NC(=O)CSc1nc(-c2ccccc2)cc(-c2ccc(C)cc2)c1C#N)C(C)C)C(=O)OC` has an IC50 [4] of 143 µM, an EC50 (Influenza A virus) of 49 µM and a CC50 at 48 h [1] of over 250 µM. The CC50 at 24 h [2] was over 250 µM and the EC50 [3] was 59 µM.

For `Cc1ccc(-c2cc(-c3ccccc3)nc(SCC(=O)O)c2C#N)cc1`, the IC50 [4] was 56 µM, the EC50 (Influenza A virus) was 65 µM and the CC50 at 48 h [1] was over 250 µM. For the same compound, the CC50 at 24 h [2] was 218 µM and the EC50 [3] was 43 µM.

In the case of `COC(=O)C[C@H](NC(=O)[C@@H](NC(=O)CSc1nc(-c2ccccc2)cc(-c2ccc(C)cc2)c1C#N)C(C)C)C(=O)N[C@@H](CCSC)C(=O)OC`, the IC50 [4] is reported as 68 µM, the EC50 (Influenza A virus) is reported as over 100 µM and the CC50 at 48 h [1] is reported as over 250 µM.

Work on `COC(=O)[C@H](Cc1ccccc1)NC(=O)CSc1nc(-c2ccccc2)cc(-c2ccc(C)cc2)c1C#N` yielded an IC50 [4] of over 200 µM, an EC50 (Influenza A virus) of 68 µM and a CC50 at 48 h [1] of 240 µM.

`COC(=O)[C@H](Cc1cnc[nH]1)NC(=O)CSc1nc(-c2ccccc2)cc(-c2ccc(C)cc2)c1C#N` gave an IC50 [4] of 32 µM, an EC50 (Influenza A virus) of 80 µM and a CC50 at 48 h [1] of 152 µM.

`Cc1ccc(-c2cc(-c3ccccc3)nc(SCC(=O)N[C@H](C(=O)O)C(C)C)c2C#N)cc1` gave an IC50 [4] of 76 µM, an EC50 (Influenza A virus) of 50 µM and a CC50 at 48 h [1] of over 250 µM. It also gave a CC50 at 24 h [2] of 250 µM and an EC50 [3] of 77 µM.

Work on `COC(=O)[C@@H](NC(=O)CSc1nc(-c2ccccc2)cc(-c2ccc(C)cc2)c1C#N)C(C)C` yielded an IC50 [4] of 167 µM, an EC50 (Influenza A virus) of 52 µM and a CC50 at 48 h [1] of 210 µM. For the same compound, the CC50 at 24 h [2] was over 250 µM and the EC50 [3] was 41 µM.

Compound `COC(=O)CC[C@H](NC(=O)CSc1nc(-c2ccccc2)cc(-c2ccc(C)cc2)c1C#N)C(=O)OC` has an IC50 [4] of 187 µM, an EC50 (Influenza A virus) of over 100 µM and a CC50 at 48 h [1] of over 250 µM.

`Cc1ccc(-c2cc(-c3ccccc3)nc(SCC(=O)N[C@H](C(=O)N[C@@H](CC(=O)O)C(=O)O)C(C)C)c2C#N)cc1` gave an IC50 [4] of 77 µM, an EC50 (Influenza A virus) of 100 µM and a CC50 at 48 h [1] of over 250 µM.

`Cc1ccc(-c2cc(-c3ccccc3)nc(SCNC(=O)OC(C)(C)C)c2C#N)cc1` showed an IC50 [4] of over 200 µM, an EC50 (Influenza A virus) of over 100 µM and a CC50 at 48 h [1] of over 250 µM.

Compound `CSCC[C@H](N)C(=O)N[C@@H](CC(=O)O)C(=O)N[C@H](C(=O)N[C@@H](CC(N)=O)C(=O)N1CCC[C@H]1C(=O)N[C@H](C(=O)N[C@@H](CC(C)C)C(=O)N[C@@H](CC(C)C)C(=O)N[C@@H](Cc1ccccc1)C(=O)N[C@@H](CC(C)C)C(=O)N[C@@H](CCCCN)C(=O)N[C@H](C(=O)N1CCC[C@H]1C(=O)N[C@@H](C)C(=O)N[C@@H](CCC(N)=O)C(=O)N[C@@H](Cc1ccc(O)cc1)C(=O)NCC(=O)N[C@@H](CCCNC(=N)N)C(=O)N[C@@H](CCCCN)C(=O)N[C@@H](CCCCN)C(=O)N[C@@H](CCCNC(=N)N)C(=O)N[C@@H](CCCNC(=N)N)C(=O)N[C@@H](CCC(N)=O)C(=O)N[C@@H](CCCNC(=N)N)C(=O)N[C@@H](CCCNC(=N)N)C(=O)N[C@@H](CCCNC(=N)N)C(=O)N1CCC[C@H]1C(=O)N1CCC[C@H]1C(=O)O)C(C)C)[C@@H](C)O)C(C)C` has an IC50 [4] of 31.7 µM, an EC50 (Influenza A virus) of 49.7 µM and a CC50 at 48 h [1] of over 250 µM. It also gave a CC50 at 24 h [2] of over 250 µM and an EC50 [3] of 15.5 µM.

With `COC(=O)[C@H](CCCNC(=N)N)NC(=O)CSc1nc(-c2ccccc2)cc(-c2ccc(C)cc2)c1C#N` the IC50 [4] was 48 µM, the EC50 (Influenza A virus) was over 100 µM and the CC50 at 48 h [1] was over 250 µM.

Work on `Cc1ccc(-c2cc(-c3ccccc3)nc(SCC(N)=O)c2C#N)cc1` yielded an IC50 [4] of 102 µM, an EC50 (Influenza A virus) of 41 µM and a CC50 at 48 h [1] of over 250 µM. The CC50 at 24 h [2] was 218 µM and the EC50 [3] was 65 µM.

`CCC(CC)O[C@@H]1C=C(C(=O)O)C[C@H](N)[C@H]1NC(C)=O` [OSELTAMIVIR CARBOXYLATE] gave an EC50 (Influenza A virus) of 0.015 µM, a CC50 at 48 h [1] of over 250 µM and a CC50 at 24 h [2] of over 250 µM.

Compound `NC(=O)c1ncn([C@@H]2O[C@H](CO)[C@@H](O)[C@H]2O)n1` [RIBAVIRIN] has a CC50 at 48 h [1] of over 250 µM, a CC50 at 24 h [2] of over 250 µM and an EC50 [3] of 23.8 µM.
